Data as given in ChEMBL document CHEMBL1153883, “Cytotoxic, antioxidant activities and structure activity relationship of some newly synthesized terpenoidal oxaliplatin analogs” (Eur J Med Chem, 2009).

Columns and labels:
[1] = Acute toxicity in Albino rat; assay type: organism-based; conditions: in vivo
[2] = tested on: HT-29; experiment: Cytotoxicity against human HT-29 cells at 50 ug/ml after 12 hrs by neutral red assay; assay type: functional
Procedure, shortened: (§1)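 HT-29 cells (Korean Cell Line Bank) were kept in DMEM with 10% FBS, penicillin and streptomycin at 37 °C under 5% CO2. Cells in 96-well plates were exposed to compounds for 12–48 h. The medium was replaced with fresh medium for neutral red uptake. Dye was extracted with 50% ethanol containing 50 mM sodium citrate (pH 4.2), and absorbance was read at 510 nm after 20 min.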

[3] = tested on: HT-29; experiment: Cytotoxicity against human HT-29 cells at 50 ug/ml after 24 hrs by neutral red assay; assay type: functional; procedure, shortened: as §1
[4] = tested on: HT-29; experiment: Cytotoxicity against human HT-29 cells at 50 ug/ml after 48 hrs by neutral red assay; assay type: functional; procedure, shortened: as §1
[5] = tested on: HT-29; experiment: Cytotoxicity against human HT-29 cells at 100 ug/ml after 12 hrs by neutral red assay; assay type: functional; procedure, shortened: as §1
[6] = tested on: HT-29; experiment: Cytotoxicity against human HT-29 cells at 100 ug/ml after 24 hrs by neutral red assay; assay type: functional; procedure, shortened: as §1
[7] = tested on: HT-29; experiment: Cytotoxicity against human HT-29 cells at 100 ug/ml after 48 hrs by neutral red assay; assay type: functional; procedure, shortened: as §1
[8] = tested on: HT-29; experiment: Cytotoxicity against human HT-29 cells at 150 ug/ml after 12 hrs by neutral red assay; assay type: functional; procedure, shortened: as §1
[9] = tested on: HT-29; experiment: Cytotoxicity against human HT-29 cells at 150 ug/ml after 24 hrs by neutral red assay; assay type: functional; procedure, shortened: as §1
[10] = Antioxidant activity assessed as superoxide anion scavenging activity by NBT reduction method; assay type: functional; set-up: concentration or dose not given beside the values
Procedure, shortened: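 Superoxide was generated by […]xanthine oxidase. Sample in 100 mM phosphate buffer (pH ~7.0) with xanthine oxidase (1.65 × 10^-2 units/ml) and NBT at 25 °C. The reaction was started by adding xanthine and followed by NBT reduction absorbance. Scavenging % was calculated from the absorbance increase with sample versus without sample (control).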

[11] = Antioxidant activity assessed as superoxide anion scavenging activity by NBT reduction method relative to Vitamin C; assay type: functional; set-up: concentration or dose not given beside the values

Structure (SMILES) | LD50 [1] | Activity [2] | Activity [3] | Activity [4] | Activity [5] | Activity [6] | Activity [7] | Activity [8] | Activity [9] | Activity [10] | Activity [11]
COC(=O)[C@@]1(C)CC[C@]2(C)CC[C@]3(C)C(=CC(=O)[C@@H]4[C@@]5(C)C[C@H](N)[C@@H](N)C(C)(C)[C@@H]5CC[C@]43C)[C@@H]2C1 | 893 mg/kg | 40% | 43% | 45% | 48% | 50% | 58% | 65% | 70% | 70.1% | 1.56%
CC1(C)[C@H](O)[C@@H](O)C[C@]2(C)[C@H]3C(=O)C=C4[C@@H]5C[C@@](C)(C(=O)O)CC[C@]5(C)CC[C@@]4(C)[C@]3(C)CC[C@@H]12 | 656 mg/kg | – | – | – | – | – | – | – | – | – | –
COC(=O)[C@@]1(C)CC[C@]2(C)CC[C@]3(C)C(=CC(=O)[C@@H]4[C@@]5(C)C[C@H](O)[C@@H](O)C(C)(C)[C@@H]5CC[C@]43C)[C@@H]2C1 | 793 mg/kg | 19% | 21% | 33% | 39% | 41% | 42% | 40% | 52% | 65.1% | 1.45%
COC(=O)[C@]12CC[C@@H](C)[C@H](C)[C@H]1C1=CC[C@@H]3[C@@]4(C)C[C@@H](O)[C@H](O)C(C)(C)[C@@H]4CC[C@@]3(C)[C@]1(C)CC2 [COROSOLIC ACID METHYL ESTER] | 818 mg/kg | 22% | 29% | 35% | 40% | 44% | 50% | 53% | 58% | 68% | 1.51%
COC(=O)[C@@]1(C)CC[C@]2(C)CC[C@]3(C)C(=CC(=O)[C@@H]4[C@@]5(C)C[C@H](N=[N+]=[N-])[C@@H](N=[N+]=[N-])C(C)(C)[C@@H]5CC[C@]43C)[C@@H]2C1 | 898 mg/kg | 29% | 31% | 36% | 42% | 46% | 52% | 55% | 60% | 68.1% | 1.51%
C[C@H]1[C@H](C)CC[C@]2(C(=O)O)CC[C@]3(C)C(=CC[C@@H]4[C@@]5(C)C[C@@H](O)[C@H](O)C(C)(C)[C@@H]5CC[C@]43C)[C@H]12 [COROSOLIC ACID] | 816 mg/kg | – | – | – | – | – | – | – | – | – | –
O=C1O[C@H]([C@@H](O)CO)C(O)=C1O | – | – | – | – | – | – | – | – | – | 45% | 1%
COC(=O)[C@]12CC[C@@H](C)[C@H](C)[C@H]1C1=CC[C@@H]3[C@@]4(C)C[C@@H](N=[N+]=[N-])[C@H](N=[N+]=[N-])C(C)(C)[C@@H]4CC[C@@]3(C)[C@]1(C)CC2 | 825 mg/kg | 33% | 35% | 40% | 44% | 48% | 55% | 61% | 66% | 69.1% | 1.54%
COC(=O)[C@]12CC[C@@H](C)[C@H](C)[C@H]1C1=CC[C@@H]3[C@@]4(C)C[C@@H](N)[C@H](N)C(C)(C)[C@@H]4CC[C@@]3(C)[C@]1(C)CC2 | 836 mg/kg | 44% | 47% | 50% | 56% | 60% | 62% | 70% | 75% | 74.2% | 1.65%
